# Compound activity as filed in PubChem BioAssay.
# An excerpt weighted towards active compounds, which were near 3.7% of everything screened.
# MPTP inh: inhibitors of mitochondrial permeability transition pore; 360,000 tested, 1.4% active; isolated mouse mitochondria, Ca2+ swelling absorbance, 30 min; inhibition, % at 10 µM;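 active = inhibition of 50% or more, scaled per plate between neutral and stimulator controls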;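 note: 0% = DMSO wells given calcium and 100% = 1 mM EGTA wells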
# proCasp3 act: activators of human procaspase-3; P42574; recombinant procaspase-3 D3A, Ac-DEVD-pNA absorbance 405 nm; activation, % at 8.5 µM; 330,000 tested, 0.11% active;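 active = activation above the mean of all tested compounds plus 3 SD, cut at about 21% in these data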;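 note: 0% = DMSO alone and 100% = DMSO wells spiked with extra 5 µM PC-3 D3A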
# Target sequence (P42574 whole entry D9A/D28A/D175A): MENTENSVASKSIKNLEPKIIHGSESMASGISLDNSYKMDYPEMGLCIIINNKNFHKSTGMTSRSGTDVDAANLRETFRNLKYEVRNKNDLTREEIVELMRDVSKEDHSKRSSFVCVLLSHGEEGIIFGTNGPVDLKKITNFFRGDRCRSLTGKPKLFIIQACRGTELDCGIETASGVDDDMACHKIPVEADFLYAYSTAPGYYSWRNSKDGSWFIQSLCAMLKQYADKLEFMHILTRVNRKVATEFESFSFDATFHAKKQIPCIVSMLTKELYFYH
#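 Test system: Procaspase-3 D3A mutant, all three cleavage aspartates alanine | Dosing: Single dose, 8.5 µM nominal compound, 0.8% DMSO | Schedule: 1 h preincubation, 2 h reaction | Technique: 405 nm absorbance of p-nitroaniline, reads at 0 and 120 min | Repeats: One well per compound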
# GRIN3A LBD mod: NR3A (human) ligand-binding domain modulation. NR3A LBD differential scanning fluorimetry, Tm shift; 0% = protein alone, 100% = glycine-bound protein. Tm shift relative to glycine control, % at 25 µM. 340,000 tested, 2.5% active. AID 1259313;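 active = melting temperature shift of at least 10% of the positive control shift, at one fixed dose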
# proCasp7 act: activates human procaspase-7, counter-screen for procaspase-3 activators | P55210 | recombinant procaspase-7, Ac-DEVD-pNA absorbance 405 nm; D23A/D198A/D206A triple mutant, cannot self-cleave; scale: DMSO 0, 5 µM enzyme 100 | activation, % at 8.5 µM | 330,000 tested, 0.093% active | AID 463210;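 active = percent activation above the screen-wide mean plus 3 SD, cut at about 25% in these data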
# Target sequence (P55210 whole entry D23A/D198A/D206A): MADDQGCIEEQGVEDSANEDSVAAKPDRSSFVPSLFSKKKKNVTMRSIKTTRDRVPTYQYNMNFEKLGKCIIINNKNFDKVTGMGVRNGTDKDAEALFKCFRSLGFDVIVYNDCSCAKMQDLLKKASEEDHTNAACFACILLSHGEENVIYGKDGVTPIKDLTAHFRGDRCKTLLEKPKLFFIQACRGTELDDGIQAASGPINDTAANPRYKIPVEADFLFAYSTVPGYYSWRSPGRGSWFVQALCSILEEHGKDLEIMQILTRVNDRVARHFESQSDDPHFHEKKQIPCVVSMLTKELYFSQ
#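 System: Uncleavable procaspase-7 mutant enzyme; Amount: 2 µM procaspase-7 mutant as dispensed; Schedule: 1 h compound preincubation, 2 h substrate cleavage, 25 °C; Measured by: 405 nm absorbance of p-nitroaniline; Evaluation: percent activation from buffer-corrected 0–120 min absorbance change; Control set: low DMSO alone, high DMSO plus 5 µM PC-7.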
# aDG glyco act: alpha-DG glycosylation activation | Pro5-aDG cells, alpha-DG glycosylation AlphaScreen (IIH6); 0% Pro5, 100% B10-LARGE cell signal | activation, % at 10 µM | 360,000 tested, 0.22% active;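 active = activation of at least 8% versus controls, or a plate z-score of at least 8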;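 note: Pro5 are CHO cells carrying HIG-tagged alpha-DG that lacks glycosylation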
# Rh123 counter: Rhodamine 123 counter-screen of mitochondrial pore hits; 5,000 tested, 78% active; inhibition, % at 10 µM; shares compounds with MPTP inh; isolated mitochondria, membrane potential, Rhodamine 123 fluorescence; AID 624504; in the data active = inhibition above about 22%;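 note: 0% = DMSO vehicle and 100% = positive control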
# MPTP abs DR: dose response confirmation of mitochondrial permeability transition pore inhibitors; shares compounds with MPTP inh; isolated mitochondria swelling, absorbance; IC50, µM; 780 tested, 58% active; AID 651561; in the data active = IC50 below about 20 µM
# MPTP counter DR: MPTP inhibitor counter-screen activity, dose response | shares compounds with MPTP inh | isolated mitochondria counterscreen, fluorescence read-out | IC50, µM | 780 tested, 49% active | AID 651564; in the data active = IC50 below about 80 µM
# * = called active by the depositor; i = inactive; · = not tested or not shown; ! = a repeat was not active.
SMILES,MPTP inh,proCasp3 act,GRIN3A LBD mod,proCasp7 act,aDG glyco act,Rh123 counter,others
C=C1CC[C@@H]2[C@](C)(CO)[C@H](O)CC[C@@]2(C)[C@@H]1C/C=C1/C(=O)OCC1O (some centres not stated),-2,·,-2,·,1,·,
CCN(CC)CCn1c(=N)n(CCOc2ccccc2)c2ccccc21,78*,0,-2,-4,0,2,MPTP abs DR=i;MPTP counter DR=33*
CCCCCCCCN1C(=O)[C@H](CC(=O)N2CCCCC2)C[C@@]2(C(=O)OC)CCCCC=C12,-1,·,·,·,0,·,
O=C(Nc1ccc(C(=O)N2CCCCC2)cc1)C1CC1,0,·,2,·,0,·,
Cc1cn([C@H]2C[C@H](O)[C@@H](CNCc3ccc(Oc4cc(-n5cccn5)ncn4)cc3)O2)c(=O)[nH]c1=O,-2,·,·,·,0,·,
O=C(Nc1ccc(N2CCCC2)c(S(=O)(=O)Nc2cccc(C(F)(F)F)c2)c1)c1cccs1,74*,-11,30*,-3,0,50*,
COc1ccc(-c2csc(/C(C#N)=C\c3ccc(O)c([N+](=O)[O-])c3)n2)cc1OC,99*,3,-4,6,0,50*,
Cc1c(Cl)cccc1NC(=S)NCCc1ccc(Cl)cc1,85*,6,0,-3,0,81*,
COC(=O)c1ccc(CNCC(O)COc2ccc(-c3ccccc3)cc2)cc1 (configuration not stated),89*,5,-3,-1,0,-4,MPTP abs DR=8.8*;MPTP counter DR=>80
O=C(Nc1ccc([N+](=O)[O-])cc1)NN1CCCCCC1,102*,·,-1,·,0,87*,
Nc1ccn([C@@H]2O[C@H](CNCc3cnc(N4CCOCC4)nc3)[C@@H](O)[C@H]2O)c(=O)n1,-1,·,·,·,0,·,
Cc1cc(Cl)c(S(=O)(=O)NC2CCCC2)cc1OCC(=O)NC1CCCCC1,80*,1,1,11,1,72*,
Cc1ccccc1C1=NC(C(F)(F)F)(C(F)(F)F)c2c(n(C)c(=O)n(C)c2=O)N1,2,0,-3,0,0,·,
O=C(O)CN1C(=O)/C(=C\c2ccccc2OCc2ccc(Cl)cc2)SC1=S,6,-19,6,-19,0,·,
O=C(c1cc(COc2cccc(C(F)(F)F)c2)on1)N1CCC(c2ccncc2)CC1,97*,-5,1,-1,5,99*,
O=C(c1ccc(O)c(Br)c1)c1cc(Br)ccc1O,94*,·,8,·,0,93*,
Cc1cc(Oc2ccccc2)nc(NCc2ccccc2)n1,3,-7,2,11,1,·,
O=C(O)c1cccc(Nc2nc3ccccc3nc2NS(=O)(=O)c2ccccc2)c1,0,0,-2,5,0,·,
CCOC(=O)C1=CCN(S(=O)(=O)c2ccc(C)cc2)C1c1ccc(CC)cc1 (configuration not stated),0,·,·,·,0,·,
CCc1ccccc1N(C)S(=O)(=O)c1ccc2[nH]cc(C(=O)N3CCc4ccccc43)c(=O)c2c1,64*,0,2,-3,0,63*,
CCN1CCN(C2=C(NS(=O)(=O)c3ccccc3)C(=O)c3ccccc3C2=O)CC1,1,6,2,-2,2,·,
CC(C)CCNC(=O)c1ccc(OC2CCN(S(=O)(=O)N(C)C)CC2)cc1,-3,-2,2,8,0,·,
CC(C)(C)OC(=O)N/N=C/c1ccc(N2CCOCC2)s1,0,-9,2,4,0,·,
COc1ccccc1-n1cnc2cc(NS(=O)(=O)c3ccc(Br)cc3)ccc21,55*,2,-7,-7,0,50*,
O=C(Cc1cccc(NC(=O)C2CCCN(C(=O)C3CCCCC3)C2)c1)Nc1ccc(C(=O)N2CCCCC2)cc1 (configuration not stated),-1,·,0,·,0,·,
SMILES,MPTP inh,proCasp3 act,GRIN3A LBD mod,proCasp7 act,aDG glyco act,Rh123 counter,others
COc1cccc(NC(=O)CN(C)CC(=O)Nc2ccc(C)c(S(=O)(=O)N3CCOCC3)c2)c1,-1,·,-2,·,0,·,
COc1cc(CNCCc2ccc(S(N)(=O)=O)cc2)ccc1OCc1ccc(Cl)cc1,50*,0,-5,7,0,7,MPTP abs DR=3.9*;MPTP counter DR=15*
Cc1csc2c(N3CCN(C(=O)Nc4ccc(Cl)c(Cl)c4)CC3)ncnc12,88*,-7,9,-1,0,80*,
Cc1cc(C)n(CCc2nc(-c3ccco3)cs2)n1,55*,-17,0,-21,0,-6,MPTP abs DR=>100;MPTP counter DR=>80
Cc1nnsc1C(=O)Nc1ccc(Cl)cc1,6,-4,0,-1,0,·,
Clc1nnc(N/N=C/c2ccccc2)c2ccccc12,0,-3,-16,-2,0,·,
Cc1ccc(NC(=O)Cn2c(=O)oc3cc(S(=O)(=O)N4CCC(C)CC4)ccc32)cc1C,70*,-2,-8,7,0,90*,
CC(C)(C)c1ccc(/C=C/C(=O)Nc2ccncc2)cc1,98*,11,-12,9,4,92*,
Cc1ccccc1-c1cc(C(=O)Nc2sc(C(=O)OC(C)C)c(C)c2C#N)c2ccccc2n1,91*,-11,-3,-7,0,79*,
O=C1NC(=S)SC1=Cc1ccc(Cl)cc1,95*,·,6,·,0,79*,
O=C(COC(=O)c1ccc(Br)o1)NCc1ccccc1Cl,0,-10,0,3,0,·,
CC(=O)c1cccc(N=c2scc(-c3ccc(S(=O)(=O)N4CCOCC4)cc3)n2CCO)c1,97*,-26,-3,-23,3,87*,
CCCc1cc(O)c2c(C)cc(=O)oc2c1,82*,-1,-45,-4,0,87*,
CCCC(=O)N(Cc1cc2cc(OC)ccc2[nH]c1=O)c1ccccc1OC,-1,·,·,·,0,·,
Cc1c(CCOC(=O)C2C3CC4CC(C3)CC2C4)sc[n+]1CC(=O)c1ccc(Br)cc1 (configuration not stated),100*!,1,-4,8,0,-3,MPTP abs DR=3.7*;MPTP counter DR=21*
O=C(COC(=O)Cc1cccc(C(F)(F)F)c1)NC(=O)NC1CCCC1,-1,-1,2,-3,0,·,
CC(=O)Nc1ccc(S(=O)(=O)Nc2nc3ccc(C)cc3s2)cc1,1,3,-5,-6,0,·,
COc1cc(C=C2Cc3ccccc3C2=O)cc(OC)c1OC,-2,·,·,·,0,·,
